According to ChEMBL document CHEMBL3120086, “Bioactive compounds from Vitex leptobotrys” (J Nat Prod, 2014):

Assays:
[1] = Selectivity index, ratio of cytotoxicity towards human Akata cells to EC50 for EBV infected in human Akata cells; assay type: toxicity, cell-based; conditions: read-out: Selectivity Index
Human gammaherpesvirus 4 = assay: Antiviral activity against EBV infected in human Akata cells by DNA hybridization assay; assay type: functional, organism-based; conditions: human gammaherpesvirus 4, Akata
Summary of the method: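 Under an NIAID agreement, testing was done at Southern Research Institute as part of a 21-virus panel. EBV activity was assessed in Akata cells by DNA hybridization, and EC50 values were derived.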

[2] = test system: Human immunodeficiency virus 1; assay: Antiviral activity against HIV-1 3B/H9 infected in human HOG.R5 cells transfected with HIV1 LTR-GFP assessed as inhibition of viral replication by fluorescence analysis; assay type: functional, organism-based; conditions: Human immunodeficiency virus 1, 3B
[3] = test system: Human immunodeficiency virus 1; assay: Antiviral activity against HIV-1 3B/H9 infected in human HOG.R5 cells transfected with HIV1 LTR-GFP assessed as inhibition of viral replication at 15.9 uM by fluorescence analysis; assay type: functional; conditions: Human immunodeficiency virus 1, 3B
[4] = Cytotoxicity against human HOG.R5 cells infected with HIV-1 3B; assay type: cell-based
Summary of the method: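 Cytotoxicity was run in parallel with the anti-HIV assay, in the same GFP-reporter HOG·R5 line (HOS cells expressing CD4/CCR5). Cell-growth inhibition of the host cells was measured.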

[5] = test system: Human immunodeficiency virus 1; assay: Antiviral activity against HIV-1 3B/H9 infected in human HOG.R5 cells transfected with HIV1 LTR-GFP assessed as inhibition of viral replication at 10 ug/ml by fluorescence analysis; assay type: functional; conditions: Human immunodeficiency virus 1, 3B

| Compound | selectivity ratio [1] | EC50 (Human gammaherpesvirus 4) | IC50 [2] | inhibition at 15.9 µM [3] | CC50 [4] | inhibition at 10 µg/mL [5] |
| --- | --- | --- | --- | --- | --- | --- |
| O[C@]12CO[C@@H](c3ccc4c(c3)OCO4)[C@@]1(O)CO[C@@H]2c1ccc2c(c1)OCO2 | 1.2 | 67 µM | – | – | – | – |
| COc1cc(OC)c(C(=O)/C=C/c2ccc(O)cc2)c(OC)c1 | 3.5 | 15 µM | < 15.2 µM | 77% | 24.4 µM | – |
| C=Cc1c(C)c2cc3nc(c4c5[nH]c(cc6nc(cc1[nH]2)C(C)=C6CC)c(C)c5C(=O)[C@@H]4C(=O)OC)[C@@H](CCC(=O)O)[C@@H]3C [PHEOPHORBIDE A] | – | – | – | – | – | 80% |
